Tests used:
[1] = Cell cycle arrest in human HL60/MDR cells assessed as accumulation at S phase at 25 uM after 48 hrs by flow cytometry (reference value: 29.9 %); assay type: functional, cell-based
Summary of the method: (§1)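 HL60/MDR cells (about 5 × 10^5 cells/mL) exposed 48 h under standard culture to doxorubicin (0.2 and/or 0.02 μM) or lignan (25 μM) alone; DMSO-treated control. Cells fixed in 70% ethanol 30 min at room temperature, RNase A (17 μg/mL) 37 °C 30 min, PI (3 μg/mL) 10 min dark; DNA content by flow cytometry, FL3 (620 nm), 10 000–20 000 events.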

[2] = Cell cycle arrest in human HL60/MDR cells assessed as accumulation at G2/M phase at 25 uM after 48 hrs by flow cytometry (reference value: 11.3 %); assay type: functional, cell-based; summary of the method: as §1
[3] = Cell cycle arrest in human HL60/MDR cells assessed as accumulation at G1 phase at 25 uM after 48 hrs by flow cytometry (reference value: 59.0 %); assay type: functional, cell-based; summary of the method: as §1
[4] = Potentiation of 0.02 uM doxorubicin-induced cytotoxicity in human HL60/MDR cells assessed as viable cells at 25 uM after 48 hrs by WST assay relative to control; assay type: functional
[5] = Cytotoxicity against human HL60/MDR cells assessed as viable cells at 25 uM after 48 hrs by WST assay; assay type: functional; conditions: for viability at 25 µM: Homo sapiens, HL60/MDR, 48 h, read-out: Activity
[6] = Potentiation of 0.2 uM doxorubicin-induced cytotoxicity in human HL60/MDR cells assessed as viable cells at 25 uM after 48 hrs by WST assay relative to control; assay type: functional
[7] = Potentiation of 0.6 uM doxorubicin-induced cytotoxicity in human HL60/MDR cells assessed as viable cells at 25 uM after 48 hrs by WST assay relative to control; assay type: functional
[8] = Cell cycle arrest in human HL60/MDR cells assessed as accumulation at S phase at 0.02 uM after 48 hrs by flow cytometry (reference value: 29.9 %); assay type: functional, cell-based; summary of the method: as §1
[9] = Cell cycle arrest in human HL60/MDR cells assessed as accumulation at G1 phase at 0.02 uM after 48 hrs by flow cytometry (reference value: 59.0 %); assay type: functional, cell-based; summary of the method: as §1
[10] = Cell cycle arrest in human HL60/MDR cells assessed as accumulation at G2/M phase at 0.2 uM after 48 hrs by flow cytometry (reference value: 11.3 %); assay type: functional, cell-based; summary of the method: as §1
[11] = Cell cycle arrest in human HL60/MDR cells assessed as accumulation at G2/M phase at 0.02 uM after 48 hrs by flow cytometry (reference value: 11.3 %); assay type: functional, cell-based; summary of the method: as §1
[12] = Cytotoxicity against human HL60/MDR cells assessed as viable cells at 0.6 uM after 48 hrs by WST assay; assay type: functional; conditions: read-out: Activity
Summary of the method: (§2)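 Doxorubicin-resistant HL60/MDR cells seeded at 5 × 10^4 cells/mL and held 48 h at 37 °C with doxorubicin (0.02, 0.2, 0.6 μM) alone or plus modulator (25 μM). WST-1 (1 mM) with 0.2 mM MMPM then added for 4 h; absorbance at 450 nm. Viability given as % of untreated cells; two independent experiments, each in triplicate.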

[13] = Cytotoxicity against human HL60/MDR cells assessed as viable cells at 0.2 uM after 48 hrs by WST assay; assay type: functional; conditions: read-out: Activity; summary of the method: as §2
[14] = Cell cycle arrest in human HL60/MDR cells assessed as accumulation at S phase at 0.2 uM after 48 hrs by flow cytometry (reference value: 29.9 %); assay type: functional, cell-based; summary of the method: as §1
[15] = Cell cycle arrest in human HL60/MDR cells assessed as accumulation at G1 phase at 0.2 uM after 48 hrs by flow cytometry (reference value: 59.0 %); assay type: functional, cell-based; conditions: in the assay text read “G2/M phase” for “G1 phase”; summary of the method: as §1
[16] = Cytotoxicity against human HL60/MDR cells assessed as viable cells at 0.02 uM after 48 hrs by WST assay; assay type: functional; conditions: read-out: Activity; summary of the method: as §2
[17] = Potentiation of doxorubicin-induced cell cycle arrest in human HL60/MDR cells assessed as accumulation at S phase at 25 uM after 48 hrs by flow cytometry (reference value: 59.0 %); assay type: functional
[18] = Potentiation of doxorubicin-induced cell cycle arrest in human HL60/MDR cells assessed as accumulation at G1 phase at 25 uM after 48 hrs by flow cytometry (reference value: 59.0 %); assay type: functional
[19] = Potentiation of doxorubicin-induced cell cycle arrest in human HL60/MDR cells assessed as accumulation at G2/M phase at 25 uM after 48 hrs by flow cytometry (reference value: 59.0 %); assay type: functional

Structure (SMILES): COc1cc2c(c(OC)c1OC)-c1c(cc(OC)c(OC)c1OC)C[C@H](C)[C@H](C)C2
- Activity [1]: 30.5%
- Activity [2]: 12.1%
- Activity [3]: 57.3%

Structure (SMILES): COc1cc2c(c(OC)c1OC)-c1c(cc3c(c1OC)OCO3)C[C@H](C)[C@H](C)C2
- Activity [1]: 26.4%
- Activity [2]: 8.8%
- Activity [3]: 64.8%

Structure (SMILES): COc1cc2c(c(OC)c1OC)-c1c(cc3c(c1OC)OCO3)CC(C)C(C)C2 (racemic) [SCHISANDRIN B]
- Activity [4]: 117%
- viability at 25 µM [5]: 88%
- Activity [6]: 41%
- Activity [7]: 36%

Structure (SMILES): COc1cc2c(c(OC)c1OC)-c1c(cc(OC)c(OC)c1OC)C[C@H](C)[C@H](C)C2 (single isomer, unassigned; atropisomer 1) [SCHISANDRIN A]
- Activity [4]: 108%
- Activity [5]: 144%
- Activity [6]: 48%
- Activity [7]: 39%

Structure (SMILES): COc1cc2c(c(OC)c1OC)-c1c(cc3c(c1OC)OCO3)C[C@H](C)[C@H](C)C2 (single isomer, unassigned; atropisomer 1) [WUWEIZISU B]
- Activity [4]: 94%
- Activity [5]: 102%
- Activity [6]: 66%
- Activity [7]: 38%

Structure (SMILES): COc1cc2c(c(OC)c1OC)-c1c(cc3c(c1OC)OCO3)C[C@@H](C)[C@@H](C)C2 (single isomer, unassigned; atropisomer 2) [KADSURANIN]
- Activity [4]: 100%
- viability at 25 µM [5]: 106%
- Activity [6]: 97%
- Activity [7]: 81%

Structure (SMILES): COc1cccc2c1C(=O)c1c(O)c3c(c(O)c1C2=O)C[C@@](O)(C(=O)CO)C[C@@H]3O[C@H]1C[C@H](N)[C@H](O)[C@H](C)O1 [DOXORUBICIN]
- Activity [8]: 28.3%
- Activity [9]: 55.8%
- Activity [10]: 52%
- Activity [11]: 16%
- viability at 0.6 µM [12]: 91%
- viability at 0.2 µM [13]: 83%
- Activity [14]: 11%
- Activity [15]: 36.9%
- viability at 0.02 µM [16]: 109%

Structure (SMILES): COc1cc2c(c(OC)c1OC)-c1c(cc(OC)c(OC)c1OC)C[C@H](C)[C@H](C)C2 [SCHISANDRIN A]
- Activity [4]: 106%
- Activity [17]: 10.9%
- Activity [5]: 92%
- Activity [18]: 21.2%
- Activity [6]: 52%
- Activity [19]: 67.9%
- Activity [7]: 43%

Structure (SMILES): COc1cc2c(c(OC)c1OC)-c1c(cc3c(c1OC)OCO3)C[C@H](C)[C@H](C)C2 [WUWEIZISU B]
- Activity [4]: 121%
- Activity [17]: 22.7%
- Activity [5]: 128%
- Activity [18]: 40.4%
- Activity [6]: 42%
- Activity [19]: 36.9%
- Activity [7]: 39%
